Consider 167 variants from the RNAGym collection of RNA variant scans (doi:10.1126/science.aae0568).

Sequences and labels used below:
B1: tRNA (parent)
chain: GUUCCGUUGGCGUAAUGGUAACGCGUCUCCCUCCUAAGGAGAAGACUGCGGGUUCGAGUCCCGUACGGAACG

Fewer inactive variants are shown than the library holds.

The data set covers variants of B1. Put plainly: yeast fitness relative to wild type (ratio to wild type); higher = fitter; tRNA-Arg(CCU), competitive growth, 37 C, YPD. The essentials: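 Variants of the tRNA-Arg(CCU) gene, chemically synthesised with a 3% per-site mutation rate at 69 sites, were placed at the native genomic locus in Saccharomyces cerevisiae. The pooled strains were competed in YPD at 37°C for 24 hours in six parallel replicates. Gene amplicons from the start population and from each end population were read by 100-nucleotide paired-end sequencing. Darwinian fitness relative to wild type came from changes in genotype frequencies; genotypes needed ≥ 100 starting reads, and estimates < 0.5 were set to 0.5.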
Consider U28C C60U, for which the yeast fitness is 0.73.
In the case of U28A C29G G51A G56A A69C it was no more than 0.5; in that of U28G C33G A45C, 0.607; in that of U28G C29A G41C A43U U47C C66G, no more than 0.5.
For the variant U28C C49U G52A, the yeast fitness amounted to 0.619.
In the case of U28C C33A C49U C55G it was no more than 0.5; in that of U28G G50C, 0.637; in that of U28C U59C G67A, 0.532.
The figure for U28A C33G A43C C61U A69U is no more than 0.5; for U28C C29G C33A G68C it is no more than 0.5.
In the case of C29A A43U A57C it was 0.642; in that of U28C G39U C49A C55U, no more than 0.5.
U28C G41C G63A: the yeast fitness was no more than 0.5.
Regarding U28G A37C C55U A65U, the yeast fitness was no more than 0.5.
Regarding C29A A37G A57G G67C A69U, the yeast fitness is no more than 0.5.
The figure for U28C C61U is 0.874; for U28C C61A it is 0.765.
The figure for U28A G67A is 0.628.
As for U28C A37C A40U A65U, the yeast fitness is no more than 0.5.
The figure for U28A C55G C66U is no more than 0.5; for U28C A65C it is 0.85.
On to U28C G48A C61G, for which the yeast fitness came out at 0.548.
Consider U28G C34G G44C U64G, for which the yeast fitness was no more than 0.5.
On to U28G G50U C60G, for which the yeast fitness is no more than 0.5.
As to C29A A40G A43G C55U C61U C66G, the yeast fitness was no more than 0.5.
Turning to U28A C49U C55G, the yeast fitness is no more than 0.5.
For U28C A36G, the yeast fitness was determined as 0.989.
For U28A U32A C55G, the yeast fitness is no more than 0.5.
C29A A42G A45U G50A C60A: the yeast fitness was no more than 0.5.
The figure for U28C G58U A65G G67A is no more than 0.5; for U28G C30G U53A C61U it is no more than 0.5; for U28C C55U C66G it is no more than 0.5.
Take U28A G38C G41A C46A: the yeast fitness is no more than 0.5.
C29A C31U A42C: the yeast fitness stood at 0.576.
As to U28A C66U G68A, the yeast fitness was no more than 0.5.
The figure for U28C C29U is 0.806; for U28A G58C it is 0.798; for U28A G58A it is 0.913.
With C29A A57U C60G C62A, the yeast fitness was no more than 0.5.
Take U28G G48A C49G G50U: the yeast fitness was 0.611.
Consider U28C A37C A40U G63A A70C, for which the yeast fitness is no more than 0.5.
Turning to U28C G41C C62A, the yeast fitness is no more than 0.5.
In the case of U28G C30G C49U U64C, the yeast fitness was no more than 0.5.
In the case of U28C A36G G41A A42C it was no more than 0.5; in that of U28G G38A A40G G56A, 0.626.
Take U28C A37C A40U G50A C60G: the yeast fitness was no more than 0.5.
Regarding U28A G44A G50A A57G G63A, the yeast fitness was no more than 0.5.
Consider U28C A37C A70C, for which the yeast fitness is no more than 0.5.
The figure for U28A G48A G58C C66G is no more than 0.5; for C29A A42U C46A G63A it is no more than 0.5; for U28A C33G A43C G63A it is 0.524.
In the case of C29A C30G G50C it was no more than 0.5; in that of U28A G39C, 0.552.
In the case of U28G C31G it was 0.629.
U28G C31U: the yeast fitness was determined as 0.544.
In the case of U28C U47C U59A C66A, the yeast fitness was no more than 0.5.
U28C C33U G41A A69U: the yeast fitness is no more than 0.5.
U28C C31A G41A G58C C66U: the yeast fitness is no more than 0.5.
Take U28C C30U C49U: the yeast fitness is no more than 0.5.
As for U28C C30U U59C, the yeast fitness was no more than 0.5.
Consider U28C C30G A45C C49U, for which the yeast fitness is no more than 0.5.
As for U28C G52C U64A, the yeast fitness is no more than 0.5.
In the case of U28C C33A A42C A45U G63C, the yeast fitness was no more than 0.5.
For U28A C34G C49G, the yeast fitness was no more than 0.5.
The figure for U28C C55U A70U is 0.61; for U28C A42G A65G it is 0.598; for U28G A36G C66U it is 0.582.
Turning to U28A C31U C34U, the yeast fitness is no more than 0.5.
With U28G C29A G56A, the yeast fitness is no more than 0.5.
For the variant U28G A43G G44A, the yeast fitness is no more than 0.5.
U28A G48A C60G: the yeast fitness was no more than 0.5.
As to C29A A36G A45C G56A, the yeast fitness is no more than 0.5.
As to U28G C46U C60A, the yeast fitness was no more than 0.5.
On to U28A C30A G67U, for which the yeast fitness worked out at 0.642.
Turning to U28G C62U, the yeast fitness was found to be 0.737.
For the variant U28G G38C A43G U59C C60G, the yeast fitness was no more than 0.5.
In the case of U28A C49U U54G, the yeast fitness was no more than 0.5.
Consider U28C C34G G38C A45C, for which the yeast fitness was no more than 0.5.
In the case of U28C U54C, the yeast fitness worked out at 0.909.
The figure for C29A C30G G50C A65G is no more than 0.5; for U28G G41C G56A it is 0.562.
As for U28G G52A, the yeast fitness turned out to be 0.681.
In the case of U28C C34G A40G A43G C46G C55U C66U, the yeast fitness is no more than 0.5.
For the variant U28A C61A, the yeast fitness worked out at 0.612.
In the case of C29A C30U C49U, the yeast fitness is no more than 0.5.
Regarding U28G C31G U59A C61G, the yeast fitness is no more than 0.5.
In the case of C29A A45G it was 0.578; in that of C29A A45U, 0.524.
Regarding U28G A40U A69C, the yeast fitness came to 0.629.
C29A A36C G68A: the yeast fitness was no more than 0.5.
In the case of U28G C34U G38A, the yeast fitness is no more than 0.5.
Consider U28C A45G C66U, for which the yeast fitness was 0.72.
Consider C29A C30A G58A, for which the yeast fitness was no more than 0.5.
In the case of U28G G41C, the yeast fitness worked out at 0.551.
Regarding U28A C34U C61U, the yeast fitness worked out at 0.554.
As to U28A G44C, the yeast fitness stood at 0.813.
For U28A G50C, the yeast fitness stood at 0.609.
For the variant U28G U32A, the yeast fitness was 0.678.
Take C29A C30U G58A: the yeast fitness is no more than 0.5.
With U28G C31U A70U, the yeast fitness was determined as 0.543.
The figure for U28C C30A C49U is no more than 0.5.
In the case of U28A G58C G68C it was no more than 0.5.
On to U28C U32C C60A, for which the yeast fitness was no more than 0.5.
As to C29A A45C C49U C66U, the yeast fitness was no more than 0.5.
As for U28G G51C U64A C66U A69C, the yeast fitness turned out to be 0.583.
For C29A A42G A45U G50A, the yeast fitness was 0.534.
For the variant U28A G38A, the yeast fitness amounted to 0.772.
U28A G38C: the yeast fitness was 0.541.
The figure for U28C A45U A70U is 0.773.
Consider U28A C34U, for which the yeast fitness stood at 0.553.
Regarding U28C C31U A36C G41C U47A, the yeast fitness is no more than 0.5.
For the variant U28C C61G G67A, the yeast fitness is no more than 0.5.
Turning to U28C G67A, the yeast fitness amounted to 0.652.
As for U28G U32A G38C A43G, the yeast fitness amounted to 0.551.
As to U28C C29G A43U C49U U54G C66A, the yeast fitness was no more than 0.5.
U28C C33U C49G: the yeast fitness was no more than 0.5.
With U28G G48A G67C A69G, the yeast fitness was no more than 0.5.
Consider C29A C31G G51C C62G, for which the yeast fitness was no more than 0.5.
In the case of U28C C34G A40G A43G C46G G52A C55U C66U, the yeast fitness is 0.547.
Take U28G U32A G38C: the yeast fitness was found to be 0.653.
Consider U28C U64A, for which the yeast fitness turned out to be 0.622.
The figure for U28G U64G is 0.628; for C29A C30U U64C it is no more than 0.5.
Turning to U28C U32C, the yeast fitness is 0.935.
U28C U32A: the yeast fitness is 0.754.
As for U28A C33G A36U A40G U54C, the yeast fitness was determined as 0.528.
For U28C C29U G63C A65U, the yeast fitness was no more than 0.5.
In the case of U28A U59A, the yeast fitness stood at 0.633.
Take U28A U59C: the yeast fitness turned out to be 0.647.
In the case of U28G C61G, the yeast fitness came to 0.634.
Turning to U28G C61U, the yeast fitness amounted to 0.808.
U28A G56A C62A: the yeast fitness worked out at 0.582.
As for U28C U47C, the yeast fitness came out at 0.915.
Take C29A A36C G58A: the yeast fitness is no more than 0.5.
As to C29A A57U A65C, the yeast fitness is 0.584.
In the case of U28A C34U A45U C62A, the yeast fitness was no more than 0.5.
In the case of U28A C31G U35C U47C C60U C61U, the yeast fitness is no more than 0.5.
Take U28C G41A G52U: the yeast fitness is no more than 0.5.
Consider U28A G68U, for which the yeast fitness was determined as 0.762.
In the case of U28A G68C it was 0.707; in that of U28G C31U C66U, no more than 0.5; in that of U28A G48A C61A, no more than 0.5.
The figure for U28G A37G is 0.586.
U28A G52A U54A: the yeast fitness is no more than 0.5.
For C29A A42G A70U, the yeast fitness came out at 0.582.
In the case of U28G A40U G56A it was 1.02; in that of U28A C49A A65C, 0.528.
With U28A U35C, the yeast fitness was found to be 0.753.
Consider U28C C46A C62A U64A, for which the yeast fitness was no more than 0.5.
With U28A C49U, the yeast fitness was determined as 0.804.
As to U28A C49G, the yeast fitness stood at 0.818.
On to U28A C49A, for which the yeast fitness was 0.644.
On to U28C A43U G48C C60G, for which the yeast fitness is no more than 0.5.
In the case of U28A G56A it was 0.796; in that of U28A C46A C60U C66U, no more than 0.5.
With U28C U32C C34U A45U A70U, the yeast fitness turned out to be 0.584.
For the variant U28G G39C C55G, the yeast fitness is no more than 0.5.
In the case of U28A U32C, the yeast fitness was determined as 0.833.
Regarding C29A A36C, the yeast fitness came out at 0.634.
U28G C30A: the yeast fitness was 0.645.
Consider U28C A40C C66G, for which the yeast fitness was found to be 0.733.
For U28G C55G, the yeast fitness is no more than 0.5.
The figure for U28C U47A C61G G67C is no more than 0.5.
As for C29A A40U A45C C49A A57G, the yeast fitness worked out at 0.574.
For U28G U32C C49G G52C, the yeast fitness is no more than 0.5.
The figure for U28C C55G C60A is no more than 0.5; for U28C C33U G41A G52C it is no more than 0.5.
